Results: ChEMBL document CHEMBL3994637, “Broad spectrum anti-infective properties of benzisothiazolones and the parallels in their anti-bacterial and anti-fungal effects” (Bioorg Med Chem Lett, 2017)
In brackets after ≈: the same amount, converted by molar mass.

Experiments:
[1] = system: Staphylococcus aureus; experiment: Antibacterial activity against Staphylococcus aureus ATCC 25923 by broth microdilution method; assay type: functional
[2] = system: Sporothrix schenckii; experiment: Anti-fungal activity against Sporothrix schenckii after 48 hrs by broth microdilution method; assay type: functional
[3] = system: Plasmodium falciparum; experiment: Antimalarial activity against chloroquine-sensitive Plasmodium falciparum 3D7 after 72 hrs by SYBR Green-1 staining based fluorescence assay; assay type: functional; details: 3D7, 72 h
[4] = Cytotoxicity against monkey Vero C1008 cells after 72 hrs by MTT assay; assay type: cell-based; details: chlorocebus sabaeus
[5] = Selectivity index, ratio of CC50 for monkey Vero C1008 cells to IC50 for chloroquine-sensitive Plasmodium falciparum 3D7; assay type: toxicity; details: read-out: Ratio CC50/IC50
[6] = system: Pseudomonas aeruginosa; experiment: Antibacterial activity against Pseudomonas aeruginosa ATCC BAA-427 by broth microdilution method; assay type: functional
Outline: (§1)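 Bacteria were tested by the NCCLS method in Mueller Hinton broth, with gentamicin and norfloxacin as reference drugs.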

[7] = system: Escherichia coli; experiment: Antibacterial activity against Escherichia coli ATCC 9637 by broth microdilution method; assay type: functional; details: W; outline: as §1
[8] = system: Candida albicans; experiment: Anti-fungal activity against Candida albicans after 48 hrs by broth microdilution method; assay type: functional
[9] = system: Trichophyton mentagrophytes; experiment: Anti-fungal activity against Trichophyton mentagrophytes after 48 hrs by broth microdilution method; assay type: functional
[10] = system: Aspergillus fumigatus; experiment: Anti-fungal activity against Aspergillus fumigatus after 48 hrs by broth microdilution method; assay type: functional
[11] = system: Staphylococcus aureus; experiment: Antibacterial activity against Staphylococcus aureus ATCC 29213 by broth microdilution method; assay type: functional
[12] = system: Candida parapsilosis; experiment: Anti-fungal activity against Candida parapsilosis ATCC 22019 after 48 hrs by broth microdilution method; assay type: functional; details: Lodderomyces parapsilosis, ATCC 22019, 48 h
[13] = system: Klebsiella pneumoniae; experiment: Antibacterial activity against Klebsiella pneumoniae ATCC 27736 by broth microdilution method; assay type: functional; outline: as §1
[14] = system: Staphylococcus aureus; experiment: Antibacterial activity against methicillin-resistant Staphylococcus aureus ATCC 700699 by broth microdilution method; assay type: functional; details: Mu50
[15] = system: Cryptococcus neoformans; experiment: Anti-fungal activity against Cryptococcus neoformans after 48 hrs by broth microdilution method; assay type: functional
[16] = system: Staphylococcus aureus; experiment: Antibacterial activity against gentamicin-resistant Staphylococcus aureus ATCC 33592 by broth microdilution method; assay type: functional

Compound | IC50 [1] [mg/L] | MIC [1] [mg/L] | IC50 [2] [mg/L] | MIC [2] [mg/L] | IC50 [3] [µM] | IC50 [6] [mg/L] | MIC [6] [mg/L] | IC50 [7] [mg/L] | MIC [7] [mg/L] | IC50 [8] [mg/L] | MIC [8] [mg/L] | MIC [9] [mg/L] | MIC [10] [mg/L] | IC50 [11] [mg/L] | MIC [11] [mg/L] | MIC [12] [mg/L] | IC50 [13] [mg/L] | MIC [13] [mg/L] | MIC [14] [mg/L] | MIC [15] [mg/L] | also measured
O=c1c2ccccc2sn1-c1ccccc1 | 1.1 (≈ 4.84 µM) | 1.6 (≈ 7.04 µM) | 0.6 (≈ 2.64 µM) | 1.7 (≈ 7.48 µM) | 0.74 | > 50 | > 50 | > 50 | > 50 | 2.9 (≈ 12.8 µM) | 3.02 (≈ 13.3 µM) | 0.8 (≈ 3.52 µM) | 6.4 (≈ 28.2 µM) | 1.6 (≈ 7.04 µM) | 2.1 (≈ 9.24 µM) | 0.8 (≈ 3.52 µM) | > 50 | > 50 | 0.77 (≈ 3.39 µM) | 1.21 (≈ 5.32 µM) | CC50 at 72 h [4]: 19.4 µM; selectivity ratio [5]: 26.3; IC50 [9]: 0.7 mg/L (≈ 3.08 µM); IC50 [10]: 6.1 mg/L (≈ 26.8 µM); IC50 [12]: 0.7 mg/L (≈ 3.08 µM); IC50 [15]: 0.9 mg/L (≈ 3.96 µM)
Cc1ccc(-n2sc3ccccc3c2=O)cc1 | 0.6 (≈ 2.49 µM) | 1.07 (≈ 4.43 µM) | 0.9 (≈ 3.73 µM) | 1 (≈ 4.14 µM) | 1.66 | > 50 | > 50 | > 50 | > 50 | 1.3 (≈ 5.39 µM) | 2.4 (≈ 9.95 µM) | 1.7 (≈ 7.04 µM) | 13.3 (≈ 55.1 µM) | 0.6 (≈ 2.49 µM) | 1 (≈ 4.14 µM) | 0.6 (≈ 2.49 µM) | > 50 | > 50 | 0.75 (≈ 3.11 µM) | 1.5 (≈ 6.22 µM) | CC50 at 72 h [4]: 19.9 µM; selectivity ratio [5]: 12; IC50 [10]: 4.1 mg/L (≈ 17 µM); IC50 [12]: 0.4 mg/L (≈ 1.66 µM); IC50 [15]: 1.2 mg/L (≈ 4.97 µM)
O=c1c2ccccc2sn1-c1ccc(Cl)cc1 | – | 6.25 (≈ 23.9 µM) | – | 12.5 (≈ 47.8 µM) | 0.92 | – | > 50 | – | > 50 | – | 12.5 (≈ 47.8 µM) | 12.5 (≈ 47.8 µM) | 25 (≈ 95.5 µM) | – | 6.25 (≈ 23.9 µM) | 12.5 (≈ 47.8 µM) | – | > 50 | 3.12 (≈ 11.9 µM) | 12.5 (≈ 47.8 µM) | MIC [16]: 6.26 mg/L (≈ 23.9 µM); CC50 at 72 h [4]: 71.7 µM; selectivity ratio [5]: 70.8
CC[C@H](C)[C@@H](C(=O)OC)n1sc2ccccc2c1=O | 2 (≈ 7.16 µM) | 4.2 (≈ 15 µM) | 4.7 (≈ 16.8 µM) | 18.2 (≈ 65.1 µM) | > 2 | > 50 | > 50 | > 50 | > 50 | 1.6 (≈ 5.73 µM) | 2.5 (≈ 8.95 µM) | > 50 | 12.5 (≈ 44.7 µM) | 2.1 (≈ 7.52 µM) | 4.3 (≈ 15.4 µM) | 4.5 (≈ 16.1 µM) | > 50 | > 50 | 0.89 (≈ 3.19 µM) | 8.3 (≈ 29.7 µM) | IC50 [9]: > 50 mg/L; IC50 [12]: 3.1 mg/L (≈ 11.1 µM); IC50 [14]: 0.43 mg/L (≈ 1.54 µM); IC50 [15]: 7.3 mg/L (≈ 26.1 µM)
O=c1c2ccccc2sn1-c1ccccc1I | – | 12.5 (≈ 35.4 µM) | – | 25 (≈ 70.8 µM) | > 2 | – | > 50 | – | > 50 | – | 25 (≈ 70.8 µM) | 25 (≈ 70.8 µM) | 50 (≈ 142 µM) | – | 12.5 (≈ 35.4 µM) | 25 (≈ 70.8 µM) | – | > 50 | 25 (≈ 70.8 µM) | 25 (≈ 70.8 µM) | MIC [16]: 12.5 mg/L (≈ 35.4 µM)
COC(=O)[C@@H](NC(=O)[C@H](C(C)C)n1sc2ccccc2c1=O)C(C)C | > 50 | > 50 | > 50 | > 50 | > 2 | > 50 | > 50 | > 50 | > 50 | > 50 | > 50 | > 50 | > 50 | > 50 | > 50 | > 50 | > 50 | > 50 | > 50 | > 50 | IC50 [9]: > 50 mg/L; IC50 [10]: > 50 mg/L; IC50 [12]: > 50 mg/L; IC50 [14]: > 50 mg/L; IC50 [15]: > 50 mg/L
O=c1c2ccccc2sn1-c1cccc2ccccc12 | – | 3.12 (≈ 11.2 µM) | – | 12.5 (≈ 45.1 µM) | 2.64 | – | > 50 | – | > 50 | – | 25 (≈ 90.1 µM) | 12.5 (≈ 45.1 µM) | 50 (≈ 180 µM) | – | 6.25 (≈ 22.5 µM) | 25 (≈ 90.1 µM) | – | > 50 | 3.12 (≈ 11.2 µM) | 25 (≈ 90.1 µM) | MIC [16]: 6.25 mg/L (≈ 22.5 µM); CC50 at 72 h [4]: 90.8 µM; selectivity ratio [5]: 34.4
C[C@@H](c1ccccc1)n1sc2ccccc2c1=O | 6.8 (≈ 26.6 µM) | 10.2 (≈ 39.9 µM) | 0.4 (≈ 1.57 µM) | 1.6 (≈ 6.27 µM) | > 2 | > 50 | > 50 | > 50 | > 50 | 0.5 (≈ 1.96 µM) | 1 (≈ 3.92 µM) | 0.4 (≈ 1.57 µM) | 6.5 (≈ 25.5 µM) | 4.6 (≈ 18 µM) | 8.5 (≈ 33.3 µM) | 2.1 (≈ 8.22 µM) | > 50 | > 50 | 1.9 (≈ 7.44 µM) | 2.9 (≈ 11.4 µM) | IC50 [9]: 0.7 mg/L (≈ 2.74 µM); IC50 [10]: 0.4 mg/L (≈ 1.57 µM); IC50 [12]: 0.7 mg/L (≈ 2.74 µM); IC50 [14]: 1 mg/L (≈ 3.92 µM); IC50 [15]: 1 mg/L (≈ 3.92 µM)
O=c1c2ccccc2sn1Cc1ccc2c(c1)OCO2 | 2.2 (≈ 7.71 µM) | 2.6 (≈ 9.11 µM) | 0.3 (≈ 1.05 µM) | 0.5 (≈ 1.75 µM) | > 2 | > 50 | > 50 | > 50 | > 50 | 0.56 (≈ 1.96 µM) | 0.7 (≈ 2.45 µM) | 1.5 (≈ 5.26 µM) | 1.7 (≈ 5.96 µM) | 1.9 (≈ 6.66 µM) | 2.5 (≈ 8.76 µM) | > 50 | > 50 | > 50 | 1 (≈ 3.5 µM) | 0.8 (≈ 2.8 µM) | IC50 [10]: 1.5 mg/L (≈ 5.26 µM); IC50 [14]: 0.6 mg/L (≈ 2.1 µM); IC50 [15]: 0.8 mg/L (≈ 2.8 µM)
